The record followed here is paper PMC8486320 (Journal of medicinal chemistry, 2021).

Where no end group is shown, it is not given here. The star is where a group is joined. Crotonyl(E) = C/C=C/C(=O)*

For series [1], the target named is T1, ENL (Homo sapiens, UniProt Q03111).
T1 sequence (Q03111 1-145): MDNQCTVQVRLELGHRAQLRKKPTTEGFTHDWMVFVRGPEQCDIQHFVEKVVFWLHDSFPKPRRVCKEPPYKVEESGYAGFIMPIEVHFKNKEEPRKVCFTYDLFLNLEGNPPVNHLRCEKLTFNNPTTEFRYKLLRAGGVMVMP
Kind of series: Competitive peptide pulldown, ENL with H3K9ac. It is filed as binding.

For series [2], the target named is T2, YEATS2 (Homo sapiens, UniProt Q9ULM3).
T2 sequence (Q9ULM3 201-332): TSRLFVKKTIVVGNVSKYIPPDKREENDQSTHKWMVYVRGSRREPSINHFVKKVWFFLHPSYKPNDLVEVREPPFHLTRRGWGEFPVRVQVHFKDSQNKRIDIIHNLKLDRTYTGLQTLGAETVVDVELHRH
Kind of series: Competitive peptide pulldown, YEATS2 with H3K27cr. The format is binding. The conditions noted are these: 20 μM compound.

In series [3] the target is T3, YEATS2 YEATS domain (Homo sapiens, UniProt Q9ULM3).
T3 sequence (Q9ULM3 201-332): T2 sequence (Q9ULM3 201-332)
The series is described as follows: AlphaScreen assay, YEATS2 YEATS / H3K27cr peptide. It is filed as binding.

For series [4], the target named is T4, AF9 (Homo sapiens, UniProt P42568).
T4 sequence (P42568 1-145): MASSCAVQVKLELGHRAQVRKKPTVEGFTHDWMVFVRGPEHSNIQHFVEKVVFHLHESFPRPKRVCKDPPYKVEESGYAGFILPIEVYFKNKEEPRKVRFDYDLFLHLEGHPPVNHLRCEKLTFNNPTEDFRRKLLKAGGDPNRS
Kind of series: Competitive peptide pulldown, AF9 with H3K9ac. It is filed as binding. As to conditions: 20 μM compound.

Series [5] addresses GAS41 YEATS domain (Homo sapiens, UniProt O95619). Kind of series: AlphaScreen assay, GAS41 YEATS / H3K27ac peptide. It is filed as binding.
Series [6] has as its target T5, GAS41 (Homo sapiens, UniProt O95619). The series is described as follows: Competitive peptide pulldown, GAS41 with H3K27ac. The conditions noted are these: 20 μM compound. The format is binding.
Series [7] relates to Caco-2 cell monolayers. The series is described as follows: Caco-2 cell permeability assay. As to conditions: 10 μM, 2 hours, A-B direction. It is filed as in vitro ADME. Put shortly:
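Flux was measured across polarised Caco-2 monolayers in triplicate, with ranitidine, talinolol and warfarin as controls. Apparent permeability (Papp) was calculated for the apical-to-basolateral direction.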
In general terms: Caco-2 monolayers are a common model of the intestinal barrier.

Series [8] has as its system U2OS cells. Kind of series: Cell growth inhibition assay. The format is cell-based, human. As to conditions: even at 50 μM, ENL-independent cell line.
Series [9] deals with T6, AF9 proteins (Homo sapiens, UniProt P42568).
T6 sequence (P42568 1-568): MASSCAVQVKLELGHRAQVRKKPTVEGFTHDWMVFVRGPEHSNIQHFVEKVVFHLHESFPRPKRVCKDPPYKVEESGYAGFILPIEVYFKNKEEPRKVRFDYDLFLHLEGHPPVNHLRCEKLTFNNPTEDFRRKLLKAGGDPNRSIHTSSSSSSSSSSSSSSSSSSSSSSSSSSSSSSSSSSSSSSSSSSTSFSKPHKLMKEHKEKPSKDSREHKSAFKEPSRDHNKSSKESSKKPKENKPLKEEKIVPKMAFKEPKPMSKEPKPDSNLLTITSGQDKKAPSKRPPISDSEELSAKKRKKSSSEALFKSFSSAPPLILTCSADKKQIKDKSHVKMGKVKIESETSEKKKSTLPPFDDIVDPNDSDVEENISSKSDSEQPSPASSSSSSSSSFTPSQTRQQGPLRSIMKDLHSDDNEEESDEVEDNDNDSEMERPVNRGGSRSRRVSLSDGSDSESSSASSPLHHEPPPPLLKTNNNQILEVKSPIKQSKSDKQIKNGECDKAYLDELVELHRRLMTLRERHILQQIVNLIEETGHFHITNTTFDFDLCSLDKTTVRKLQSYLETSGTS
The series is described as follows: Cellular thermal shift assay. The format is cell-based. The conditions noted are these: HeLa cells, 20 μM, 5 h. Put shortly: (§1)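 Cells were incubated with 20 µM test compound for 5 h, washed three times in PBS and resuspended in PBS with protease inhibitors (about 3 million cells per aliquot). Aliquots were heated 3 min at the indicated temperatures, then held 2 min at room temperature. Cells were lysed with NP40/glycerol/DTT buffer plus three liquid-nitrogen/37 °C freeze-thaw cycles, and cleared at 13,000 rpm, 4 °C, 10 min. Soluble protein was read by western blot.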

Series [10] relates to MOLM13 cells. The series is described as follows: Combinatorial treatment of compound 7 and JQ1, MOLM13. It is filed as cell-based, human. The conditions noted are these: 7 0 to 20 μM, JQ1 0–200 nM, Combenefit. Put shortly:
(§2)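 Leukaemia cells kept in RPMI-1640 with 10% FBS were given DMSO, test compound, JQ1, or the two combined at a concentration matrix for 6 days. Viability was read by CellTiter-Glo luminescence as % surviving relative to DMSO. Drug interaction was scored as synergy using Combenefit.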

Series [11] deals with HOXA9 gene expression. Kind of series: qRT-PCR of HOXA9 gene expression in MOLM13 cells. The format is cell-based, human. In short, it runs like this:
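MOLM13 cells were treated with test compound or DMSO. Total RNA was extracted and reverse-transcribed, and HOXA9 was quantified by SYBR Green real-time PCR. Expression was normalised to GAPDH by the comparative Ct method; mean ± SEM, n = 3, two-tailed Student's t test.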
(Real-time PCR tracks product formation cycle by cycle.)

Series [12] deals with T7, ENL YEATS domain (Homo sapiens, UniProt Q03111).
T7 sequence (Q03111 1-148): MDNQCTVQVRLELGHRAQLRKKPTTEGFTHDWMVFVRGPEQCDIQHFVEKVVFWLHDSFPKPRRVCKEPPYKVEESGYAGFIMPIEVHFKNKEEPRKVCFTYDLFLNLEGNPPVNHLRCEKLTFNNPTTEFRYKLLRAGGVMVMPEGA
Kind of series: 1H,15N HSQC NMR titration of ENL YEATS domain. The format is binding. The conditions noted are these: 15N-labelled His-ENL, ligand titrated. In short, it runs like this: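 15N-labelled YEATS domain was expressed in E. coli Rosetta-2 (DE3) pLysS in NH4Cl minimal medium (0.5 mM IPTG, 18 h, 16 °C) and purified by Ni-NTA then size exclusion. 1H,15N HSQC spectra were recorded at 298 K, 600 MHz, on 0.2 mM protein in 25–50 mM Tris-HCl pH 7.5, 150 mM NaCl, 0.2 mM TCEP, 10% D2O. Test compound or H3K27cr peptide (aa 22–31) was added stepwise at set protein:ligand molar ratios.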

The target of series [13] is T8, ENL protein (Homo sapiens, UniProt Q03111).
T8 sequence (Q03111 1-559): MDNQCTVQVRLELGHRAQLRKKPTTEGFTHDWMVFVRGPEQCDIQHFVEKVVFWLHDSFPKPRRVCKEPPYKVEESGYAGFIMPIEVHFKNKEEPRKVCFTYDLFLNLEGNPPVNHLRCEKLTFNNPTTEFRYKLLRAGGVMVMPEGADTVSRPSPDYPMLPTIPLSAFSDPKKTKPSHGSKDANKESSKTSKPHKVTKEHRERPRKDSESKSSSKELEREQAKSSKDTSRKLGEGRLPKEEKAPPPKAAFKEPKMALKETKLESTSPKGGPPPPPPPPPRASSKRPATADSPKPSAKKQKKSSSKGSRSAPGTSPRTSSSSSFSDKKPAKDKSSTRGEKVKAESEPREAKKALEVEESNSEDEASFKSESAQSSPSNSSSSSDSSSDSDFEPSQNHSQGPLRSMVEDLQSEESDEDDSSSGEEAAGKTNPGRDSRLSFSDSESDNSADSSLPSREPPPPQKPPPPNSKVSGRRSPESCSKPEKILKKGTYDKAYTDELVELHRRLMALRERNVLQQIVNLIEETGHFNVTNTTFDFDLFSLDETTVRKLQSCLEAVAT
The series is described as follows: Cellular thermal shift assay. The conditions noted are these: 20 μM, 5 h. It is filed as cell-based. In short, it runs like this: as §1

Series [14] concerns MV4;11 cells. Kind of series: Combinatorial treatment of compound 7 and JQ1, MV4. It is filed as cell-based, human. The conditions noted are these: 7 0 to 20 μM, JQ1 0–200 nM, Combenefit. Put shortly: as §2
For series [15], the target named is T5, GAS41. The series is described as follows: Cellular thermal shift assay. The format is cell-based. As to conditions: MV4;11 and MOLM13 cells, 20 μM, 5 h, vs DMSO. In short, it runs like this:
as §1

Series [16] has as its system MV4;11 cells. Kind of series: Cell growth inhibition assay. The conditions noted are these: compared with MOLM13 (5 and 10 μM), 3 days. It is filed as cell-based, human.
Series [17] concerns the target T9, ENL YEATS domain (Homo sapiens, UniProt Q03111).
T9 sequence (Q03111 1-145): T1 sequence (Q03111 1-145)
The series is described as follows: AlphaScreen assay, His-ENL YEATS / biotin-H3K9ac interaction. It is filed as binding. The conditions noted are these: SAR comparison with 11 or 6.

T5 sequence (O95619 whole entry): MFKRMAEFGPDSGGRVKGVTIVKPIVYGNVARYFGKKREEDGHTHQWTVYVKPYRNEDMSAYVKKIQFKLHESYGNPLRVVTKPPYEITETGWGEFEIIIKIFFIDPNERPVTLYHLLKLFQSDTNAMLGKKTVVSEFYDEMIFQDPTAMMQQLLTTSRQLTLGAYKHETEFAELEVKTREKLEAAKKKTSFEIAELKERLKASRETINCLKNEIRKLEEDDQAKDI
GAS41 YEATS domain, sequence (O95619 whole entry, the tested form may be a part): as the sequence (O95619 whole entry) above

On to `CSc1ccc(CNC(=O)c2ccc3nncn3c2)cc1` [compound 1], for which, in series [1] (5 μM compound), the “inhibition of ENL binding to H3K9ac” value is listed as “strongly inhibited”. In series [2], the “inhibition of YEATS2 binding to acylated histone peptide” value (from here on “inhibition of YEATS2 binding”) is “none of these compounds showed notable inhibition”. Moreover, in [3], the “inhibition of YEATS2 YEATS domain (IC50 measurement)” value was “no detectable inhibition”. The “inhibition of AF9 binding to acylated histone peptide” value (“inhibition of AF9 binding” below) in series [4] is “none of these compounds showed notable inhibition”. In addition, in series [5], the “inhibition of GAS41 YEATS domain (IC50 measurement)” value is given as “no detectable inhibition”. Besides, in series [6], the “inhibition of GAS41 binding to acylated histone peptide” value (“inhibition of GAS41 binding” below) is reported as “none of these compounds showed notable inhibition”.
For the molecule `CN(C)Cc1ccc(CNC(=O)c2ccc3nncn3c2)cc1` [compound 7, N-(4-((dimethylamino)methyl)benzyl)-[1,2,4]triazolo[4,3-a]pyridine-6-carboxamide], the “Caco-2 permeability” value in [7] is “comparable to 11”. In addition, the “response of U2OS cell growth to treatment” value in [8] is listed as “little or no response”. Besides, the “thermal stability of AF9 protein (CETSA)” value in series [9] is given as “stabilized ENL but not AF9 proteins”. Further, the “interaction with JQ1 in killing leukemia cells” value in series [10] and in series [14] was “synergistic effect” each time. In series [1] (5 μM compound), the “inhibition of ENL binding to H3K9ac” value is recorded as “strongly inhibited”. Besides, in series [11], the “lowest drug concentration effectively suppressing HOXA9 gene expression” value was 2.5 µM. Moreover, the “inhibition of YEATS2 binding” value in [2] is given as “none of these compounds showed notable inhibition”. The “chemical shift perturbations, exchange regime on the NMR timescale” value in series [12] was “intermediate to slow exchange regime”. Moreover, the “thermal stability of ENL protein (CETSA)” value is “stabilized ENL” in series [13] (HeLa cells); “bound and stabilized ENL proteins” in series [13] (MV4;11 and MOLM13 cells, vs DMSO). Moreover, the “inhibition of AF9 binding” value in series [4] was “none of these compounds showed notable inhibition”. In addition, in series [15], the “thermal stability of GAS41 protein (CETSA)” value is reported as “little or no difference”. Besides, in [16], the “inhibition of MV4;11 cell growth” value is on record as “about double amounts of the compound were needed to achieve similar levels of inhibition”. For the same molecule, in series [6], the “inhibition of GAS41 binding” value is “none of these compounds showed notable inhibition”.
Consider `O=C(NCc1ccc(CN2CCC2)cc1)c1ccc2nncn2c1` [compound 11, N-(4-(azetidin-1-ylmethyl)benzyl)-[1,2,4]triazolo[4,3-a]pyridine-6-carboxamide], for which the “inhibition of ENL binding to H3K9ac” value in series [1] (1 μM compound) is listed as “strongly inhibited”. The “inhibition of YEATS2 binding” value in [2] is given as “none of these compounds showed notable inhibition”. Also, the “inhibition of AF9 binding” value in series [4] is on record as “none of these compounds showed notable inhibition”. In addition, the “inhibition of GAS41 binding” value in series [6] was “none of these compounds showed notable inhibition”.
For `O=C(NCc1cccc(CN2CCC2)c1)c1ccc2nncn2c1` [compound 15, N-(3-(azetidin-1-ylmethyl)benzyl)-[1,2,4]triazolo[4,3-a]pyridine-6-carboxamide], in series [17], the “inhibition potency compared with parent compound” value is listed as “did not result in any increase of potency”.
With `CC(NC(=O)c1ccc2nncn2c1)c1ccc(CN2CCC2)cc1` (centres unmarked) [compound 16, N-(1-(4-(azetidin-1-ylmethyl)phenyl)ethyl)-[1,2,4]triazolo[4,3-a]pyridine-6-carboxamide], in series [17], the “inhibition potency compared with parent compound” value is recorded as “greatly reduced the inhibition potency”.
Regarding `O=C(NCc1ccc(CNc2ncc(F)cn2)cc1)c1ccc2nncn2c1` [compound 24, N-(4-(((5-fluoropyrimidin-2-yl)amino)methyl)benzyl)-[1,2,4]triazolo[4,3-a]pyridine-6-carboxamide], the “inhibition of ENL binding to H3K9ac” value in series [1] (1 μM compound) was “strongly inhibited”. The “inhibition of YEATS2 binding” value in [2] is on record as “none of these compounds showed notable inhibition”. The “inhibition of AF9 binding” value in series [4] was “none of these compounds showed notable inhibition”. For the same molecule, in series [6], the “inhibition of GAS41 binding” value is recorded as “none of these compounds showed notable inhibition”.
As to “H3K27cr peptide: histone H3 residues 22–31 with a crotonylation at K27 (TKAARK(Crotonyl(E))SAPA; UniProt P68431 23-32, looked up, fragment) [reference compound]”, in series [12], the “chemical shift perturbations, exchange regime on the NMR timescale” value is recorded as “intermediate to fast exchange regime”.
